What was measured:
[1] = tested on: Human immunodeficiency virus 1; assay: Selectivity ratio of EC50 for drug-resistant HIV-1 harboring protease L10F/I15V/M46I/I47V/I50V/F53L/A71V/V82I/I84V/L89T mutant infected in human TZM-bl cells to EC50 for wild-type HIV-1 NL4-3 infected in human TZM-bl cells; assay type: functional
[2] = tested on: Human immunodeficiency virus 1; assay: Selectivity ratio of EC50 for drug-resistant HIV-1 harboring RT mutation/protease I13V/G16E/V32I/L33F/K45I/M46I/A71V/L76V/V82F/I84V mutant infected in human TZM-bl cells to EC50 for wild-type HIV-1 NL4-3 infected in human TZM-bl cells; assay type: functional
[3] = tested on: Human immunodeficiency virus 1; assay: (§1) Antiviral activity against drug-resistant HIV-1 harboring protease L10F/I15V/M46I/I47V/I50V/F53L/A71V/V82I/I84V/L89T mutant infected in human TZM-bl cells using virus particles harvested from 24 hrs drug-treated human CEM cells infected with virus assessed as reduction in viral infection measured after 48 hrs in TZM-bl cells by Firefly luciferase based assay; assay type: functional, organism-based; settings: Human immunodeficiency virus 1, TZM-bl
Summary of the method: (§2)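 Virus stocks grown by infecting 3 × 10^6 CEM cells with virus at 37 °C for 2–3 h, then RPMI with medium changes every 48 h until CPE. Infected CEM cells plated onto five-fold serial inhibitor dilutions in RPMI (top 100 μM).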

[4] = tested on: Human immunodeficiency virus 1; assay: Selectivity ratio of EC50 for drug-resistant HIV-1 harboring Gag mutation/protease I13V/G16E/V32I/L33F/K45I/M46I/A71V/L76V/V82F/I84V mutant infected in human TZM-bl cells to EC50 for wild-type HIV-1 NL4-3 infected in human TZM-bl cells; assay type: functional
[5] = tested on: Human immunodeficiency virus 1; assay: as §1, with “L10F/I13V/L33F/K45R/M46I/I47V/I50V/F53L/I54L/I66F/A71V/T74A/L76S/V82I” for “L10F/I15V/M46I/I47V/I50V/F53L/A71V/V82I/I84V/L89T”; assay type: functional, organism-based; settings: Human immunodeficiency virus 1, TZM-bl; summary of the method: as §2
[6] = tested on: Human immunodeficiency virus 1; assay: Selectivity ratio of EC50 for drug-resistant HIV-1 harboring protease L10F/I13V/L33F/K45R/M46I/I47V/I50V/F53L/I54L/I66F/A71V/T74A/L76S/V82I mutant infected in human TZM-bl cells to EC50 for wild-type HIV-1 NL4-3 infected in human TZM-bl cells; assay type: functional
[7] = tested on: Human immunodeficiency virus 1; assay: as §1, with “RT mutation/protease I13V/G16E/V32I/L33F/K45I/M46I/A71V/L76V/V82F/I84V” for “protease L10F/I15V/M46I/I47V/I50V/F53L/A71V/V82I/I84V/L89T”; assay type: functional, organism-based; settings: Human immunodeficiency virus 1, TZM-bl; summary of the method: as §2
[8] = tested on: Human immunodeficiency virus 1; assay: as §1, with “L10F/L33F/M46I/I47V/I50V/F53L/L63P/A71V/L76S/V82I/I85V/L89I” for “L10F/I15V/M46I/I47V/I50V/F53L/A71V/V82I/I84V/L89T”; assay type: functional, organism-based; settings: Human immunodeficiency virus 1, TZM-bl
[9] = tested on: Human immunodeficiency virus 1; assay: as §1, with “Gag mutation/protease I13V/G16E/V32I/L33F/K45I/M46I/A71V/L76V/V82F/I84V” for “protease L10F/I15V/M46I/I47V/I50V/F53L/A71V/V82I/I84V/L89T”; assay type: functional, organism-based; settings: Human immunodeficiency virus 1, TZM-bl; summary of the method: as §2
[10] = tested on: Human immunodeficiency virus 1; assay: Antiviral activity against wild-type HIV-1 NL4-3 infected in human TZM-bl cells using virus particles harvested from 24 hrs drug-treated human CEM cells infected with virus assessed as reduction in viral infection measured after 48 hrs in TZM-bl cells by Firefly luciferase based assay; assay type: functional, organism-based; settings: Human immunodeficiency virus 1, NL4-3, TZM-bl; summary of the method: as §2
[11] = tested on: Human immunodeficiency virus 1; assay: Selectivity ratio of EC50 for drug-resistant HIV-1 harboring protease L10F/L33F/M46I/I47V/I50V/F53L/L63P/A71V/L76S/V82I/I85V/L89I mutant infected in human TZM-bl cells to EC50 for wild-type HIV-1 NL4-3 infected in human TZM-bl cells; assay type: functional
[12] = tested on: Human immunodeficiency virus 1; assay: Selectivity ratio of EC50 for drug-resistant HIV-1 harboring protease L10F/V11I/I13V/V32I/L33F/K43T/M46L/I54L/A71V/V82I/I84V/L89M/T91S/Q92R mutant infected in human TZM-bl cells to EC50 for wild-type HIV-1 NL4-3 infected in human TZM-bl cells; assay type: functional
[13] = tested on: Human immunodeficiency virus 1; assay: Selectivity ratio of EC50 for DRV-resistant HIV-1 infected in human TZM-bl cells to EC50 for wild-type HIV-1 NL4-3 infected in human TZM-bl cells; assay type: functional
[14] = tested on: Human immunodeficiency virus 1; assay: Antiviral activity against DRV-resistant HIV-1 infected in human TZM-bl cells using virus particles harvested from 24 hrs drug-treated human CEM cells infected with virus assessed as reduction in viral infection measured after 48 hrs in TZM-bl cells by Firefly luciferase based assay; assay type: functional, organism-based; settings: Human immunodeficiency virus 1, TZM-bl; summary of the method: as §2
[15] = tested on: Human immunodeficiency virus 1; assay: as §1, with “L10F/V11I/I13V/V32I/L33F/K43T/M46L/I54L/A71V/V82I/I84V/L89M/T91S/Q92R” for “L10F/I15V/M46I/I47V/I50V/F53L/A71V/V82I/I84V/L89T”; assay type: functional, organism-based; settings: Human immunodeficiency virus 1, TZM-bl; summary of the method: as §2

SMILES: CCC(CC)CN(C[C@@H](O)[C@H](Cc1ccccc1)NC(=O)O[C@H]1CO[C@H]2OCC[C@H]21)S(=O)(=O)c1ccc(OC)cc1
- Ratio EC50 [1]: 7267
- Ratio EC50 [2]: 83
- EC50 [3]: 21800 nM
- Ratio EC50 [4]: 47
- EC50 [5]: 16700 nM
- Ratio EC50 [6]: 5567
- EC50 [7]: 250 nM
- EC50 [8]: 800 nM
- EC50 [9]: 140 nM
- EC50 [10]: 3 nM
- Ratio EC50 [11]: 267
- Ratio EC50 [12]: 1793
- Ratio EC50 [13]: 533
- EC50 [14]: 1600 nM
- EC50 [15]: 5380 nM

From ChEMBL document CHEMBL5620363, “HIV-1 protease inhibitors with a P1 phosphonate modification maintain potency against drug-resistant variants by increased interactions with flap residues” (Eur J Med Chem, 2023)
